{"source": "ChEMBL document CHEMBL1128238", "about": "“Synthesis and structure-activity relationships of dequalinium analogues as K+ channel blockers. Investigations on the role of the charged heterocycle” (J Med Chem, 1995)", "key": {"Rattus norvegicus [1]": {"species": "Rattus norvegicus", "assay": "Ability to inhibit after-hyperpolarization (AHP) in cultured rat sympathetic neurons. (number of neurons tested, n=3).", "assay_type": "functional", "details": "Sympathetic neuron", "outline": "(§1)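 SK(Ca) block judged from inhibition of the after-hyperpolarization in cultured rat sympathetic neurones. Each compound was tested at two to four concentrations on at least three cells. Test concentrations above 10–30 μM were generally avoided. The time course of block onset was also noted.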"}, "Rattus norvegicus [2]": {"species": "Rattus norvegicus", "assay": "Ratio of the concentrations of the test compound and dequalinium that cause 50% inhibition, as determined in the same experiment was reported. (number of neurons tested, n=3).", "assay_type": "functional", "outline": "(§2)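 AHP inhibition recorded in cultured rat sympathetic neurones. Each compound was applied at two to four concentrations on at least three cells, generally not above 10–30 μM.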"}, "Rattus norvegicus [3]": {"species": "Rattus norvegicus", "assay": "Ability to inhibit after-hyperpolarization (AHP) in cultured rat sympathetic neurons. (number of neurons tested, n=5).", "assay_type": "functional", "details": "Sympathetic neuron", "outline": "as §1"}, "Rattus norvegicus [4]": {"species": "Rattus norvegicus", "assay": "Ratio of the concentrations of the test compound and dequalinium that cause 50% inhibition, as determined in the same experiment was reported. (number of neurons tested, n=5).", "assay_type": "functional", "outline": "as §2"}, "Rattus norvegicus [5]": {"species": "Rattus norvegicus", "assay": "Ratio of the concentrations of the test compound and dequalinium that cause 50% inhibition, as determined in the same experiment was reported. (number of neurons tested, n=4).", "assay_type": "functional", "outline": "as §2"}, "Rattus norvegicus [6]": {"species": "Rattus norvegicus", "assay": "Ability to inhibit after-hyperpolarization (AHP) in cultured rat sympathetic neurons. (number of neurons tested, n=4).", "assay_type": "functional", "details": "Sympathetic neuron", "outline": "as §1"}, "Rattus norvegicus [7]": {"species": "Rattus norvegicus", "assay": "Ability to inhibit after-hyperpolarization (AHP) in cultured rat sympathetic neurons. (number of neurons tested, n=7).", "assay_type": "functional", "details": "Sympathetic neuron", "outline": "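SK(Ca) block measured as inhibition of the after-hyperpolarization in cultured rat sympathetic neurones. Each compound was tested at two to four concentrations on at least three cells, generally not above 10–30 μM. Onset of block was also timed. The 50%-inhibitory concentration was determined.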"}, "Rattus norvegicus [8]": {"species": "Rattus norvegicus", "assay": "Ratio of the concentrations of the test compound and dequalinium that cause 50% inhibition, as determined in the same experiment was reported. (number of neurons tested, n=7).", "assay_type": "functional", "outline": "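AHP inhibition in cultured rat sympathetic neurones, with each compound at two to four concentrations on at least three cells. The equieffective molar ratio is the test compound's 50%-inhibitory concentration divided by that of dequalinium, both determined in the same experiment.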"}, "Rattus norvegicus [9]": {"species": "Rattus norvegicus", "assay": "Ratio of the concentrations of the test compound and dequalinium that cause 50% inhibition, as determined in the same experiment was reported. (number of neurons tested, n=6).", "assay_type": "functional", "outline": "as §2"}, "Rattus norvegicus [10]": {"species": "Rattus norvegicus", "assay": "Ability to inhibit after-hyperpolarization (AHP) in cultured rat sympathetic neurons. (number of neurons tested, n=6).", "assay_type": "functional", "details": "Sympathetic neuron", "outline": "as §1"}, "Rattus norvegicus [11]": {"species": "Rattus norvegicus", "assay": "Ability to inhibit after-hyperpolarization (AHP) in cultured rat sympathetic neurons. (number of neurons tested, n=18).", "assay_type": "functional", "details": "Sympathetic neuron", "outline": "as §1"}, "Rattus norvegicus [12]": {"species": "Rattus norvegicus", "assay": "Ratio of the concentrations of the test compound and dequalinium that cause 50% inhibition, as determined in the same experiment was reported. (number of neurons tested, n=18).", "assay_type": "functional", "outline": "as §2"}, "Rattus norvegicus [13]": {"species": "Rattus norvegicus", "assay": "cells", "details": "Sympathetic neuron"}}}
{"smiles": "Nc1ccnc(NCCCCCCCCCCNc2cc(N)ccn2)c1", "values": [{"measurement": "IC50", "setting": "Rattus norvegicus [1]", "result": 5.5, "unit": "µM"}, {"measurement": "EMR", "setting": "Rattus norvegicus [2]", "result": 5}]}
{"smiles": "Nc1c2c([n+](CCCCCCCCCC[n+]3c4c(c(N)c5ccccc53)CCCC4)c3ccccc13)CCCC2", "values": [{"measurement": "IC50", "setting": "Rattus norvegicus [3]", "result": 1, "unit": "µM"}, {"measurement": "EMR", "setting": "Rattus norvegicus [4]", "result": 0.9}]}
{"smiles": "Cc1n(C)c2ccccc2[n+]1CCCCCCCCCC[n+]1c(C)n(C)c2ccccc21.O.O.[Cl-].[Cl-]", "values": [{"measurement": "EMR", "setting": "Rattus norvegicus [5]", "result": ">10"}, {"measurement": "IC50", "setting": "Rattus norvegicus [6]", "result": "> 10", "unit": "µM"}]}
{"smiles": "Nc1cc[n+](CCCC#CC#CCCC[n+]2ccc(N)cc2)cc1.O.O.[Cl-].[Cl-]", "values": [{"measurement": "EMR", "setting": "Rattus norvegicus [5]", "result": 4.7}]}
{"smiles": "C[n+]1cccnc1NCCCCCCCCCCNc1nccc[n+]1C", "values": [{"measurement": "IC50", "setting": "Rattus norvegicus [3]", "result": "> 10", "unit": "µM"}, {"measurement": "EMR", "setting": "Rattus norvegicus [4]", "result": ">10"}]}
{"smiles": "Nc1cc[n+](CCCCCCCCCC[n+]2ccc(N)cc2)cc1", "values": [{"measurement": "IC50", "setting": "Rattus norvegicus [7]", "result": 35, "unit": "µM"}, {"measurement": "EMR", "setting": "Rattus norvegicus [8]", "result": 33}]}
{"smiles": "O=[N+]([O-])c1cc[n+]([O-])c(NCCCCCCCCCCNc2cc([N+](=O)[O-])cc[n+]2[O-])c1", "values": [{"measurement": "EMR", "setting": "Rattus norvegicus [5]", "result": ">30"}, {"measurement": "IC50", "setting": "Rattus norvegicus [6]", "result": "> 30", "unit": "µM"}]}
{"smiles": "CCCCCCCCCC[n+]1c(C)cc(N)c2ccccc21", "values": [{"measurement": "IC50", "setting": "Rattus norvegicus [1]", "result": 5.5, "unit": "µM"}, {"measurement": "EMR", "setting": "Rattus norvegicus [2]", "result": 4.7}]}
{"smiles": "Brc1c[n+](CCCCCCCCCC[n+]2cc(Br)c3ccccc3c2)cc2ccccc12", "values": [{"measurement": "IC50", "setting": "Rattus norvegicus [3]", "result": 4.7, "unit": "µM"}, {"measurement": "EMR", "setting": "Rattus norvegicus [4]", "result": 7.6}]}
{"smiles": "c1ccc2c[n+](CCCCCCCCCC[n+]3ccc4ccccc4c3)ccc2c1", "values": [{"measurement": "IC50", "setting": "Rattus norvegicus [3]", "result": 25, "unit": "µM"}, {"measurement": "EMR", "setting": "Rattus norvegicus [4]", "result": 80}]}
{"smiles": "C[n+]1c(CCCCCCCCCCc2ccc3ccccc3[n+]2C)ccc2ccccc21", "values": [{"measurement": "EMR", "setting": "Rattus norvegicus [9]", "result": 130}, {"measurement": "IC50", "setting": "Rattus norvegicus [10]", "result": 72, "unit": "µM"}]}
{"smiles": "C[n+]1c(CCCCCCCCCCCCc2ccc3ccccc3[n+]2C)ccc2ccccc21", "values": [{"measurement": "EMR", "setting": "Rattus norvegicus [5]", "result": 33}, {"measurement": "IC50", "setting": "Rattus norvegicus [6]", "result": 21, "unit": "µM"}]}
{"smiles": "[Br-].[Br-].c1ccc2c(c1)ccc[n+]2CCCCCCCCCC[n+]1cccc2ccccc21", "values": [{"measurement": "IC50", "setting": "Rattus norvegicus [3]", "result": 21, "unit": "µM"}, {"measurement": "EMR", "setting": "Rattus norvegicus [4]", "result": 15}]}
{"smiles": "CCCC[n+]1c(C)cc(N)c2ccccc21", "values": [{"measurement": "EMR", "setting": "Rattus norvegicus [2]", "result": 12}]}
{"smiles": "COc1cc(CCCCCCCCCCc2cc(OC)c3ccccc3[n+]2C)[n+](C)c2ccccc12", "values": [{"measurement": "IC50", "setting": "Rattus norvegicus [1]", "result": 9.5, "unit": "µM"}, {"measurement": "EMR", "setting": "Rattus norvegicus [2]", "result": 27}]}
{"smiles": "Cc1cc(N)c2ccccc2[n+]1CCCC#CC#CCCC[n+]1c(C)cc(N)c2ccccc21", "values": [{"measurement": "IC50", "setting": "Rattus norvegicus [1]", "result": 1.6, "unit": "µM"}, {"measurement": "EMR", "setting": "Rattus norvegicus [2]", "result": 2.4}]}
{"smiles": "c1ccc2c(NCCCCCCCCCCNc3c4ccccc4nc4ccccc34)c3ccccc3nc2c1", "values": [{"measurement": "IC50", "setting": "Rattus norvegicus [1]", "result": 6.7, "unit": "µM"}, {"measurement": "EMR", "setting": "Rattus norvegicus [2]", "result": 12.2}]}
{"smiles": "Cn1c[n+](CCCCCCCCCC[n+]2cn(C)c3ccccc32)c2ccccc21", "values": [{"measurement": "EMR", "setting": "Rattus norvegicus [5]", "result": 77}, {"measurement": "IC50", "setting": "Rattus norvegicus [6]", "result": 16, "unit": "µM"}]}
{"smiles": "CC[N+](CC)(CC)CCCCCCCCCC[n+]1c(C)cc(N)c2ccccc21.[I-].[I-]", "values": [{"measurement": "IC50", "setting": "Rattus norvegicus [1]", "result": 18, "unit": "µM"}, {"measurement": "EMR", "setting": "Rattus norvegicus [2]", "result": 17}]}
{"smiles": "Cc1cc(N)c2ccccc2[n+]1CCCCCCCCCC[n+]1c(C)cc(N)c2ccccc21.[Cl-].[Cl-]", "note": "[DEQUALINIUM CHLORIDE]", "values": [{"measurement": "IC50", "setting": "Rattus norvegicus [11]", "result": 0.74, "unit": "µM"}, {"measurement": "EMR", "setting": "Rattus norvegicus [12]", "result": 1}]}
{"smiles": "Nc1c2c(nc3ccccc13)CCCC2", "note": "[TACRINE]", "values": [{"measurement": "IC50", "setting": "Rattus norvegicus [13]", "result": 30, "unit": "µM"}]}
